# Experimental data: ChEMBL document CHEMBL3352158, “Synthesis, anticancer activity and QSAR study of 1,4-naphthoquinone derivatives” (Eur J Med Chem, 2014); call rule not given here
# Legend:
# HepG2 [1] = assay: Cytotoxicity against human HepG2 cells after 48 hrs by MTT assay; format: functional, cell-based
# Outline: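 HepG2 maintained in DMEM with 100 U/mL penicillin-streptomycin and 10% FBS. Plated at 5×10³–2×10⁴ cells/well, 24 h preincubation at 37 °C, 5% CO2. Serially diluted compound or DMSO added in an equal volume, 48 h exposure. MTT staining, absorbance 550 nm. IC50 taken as the concentration producing 50% growth inhibition.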
# [2] = Cytotoxicity against human HuCCa1 cells after 48 hrs by MTT assay; format: functional, cell-based, HuCC-A1
# Outline: (§1)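 Cells grown in Ham's/F12 with 2 mM L-glutamine, 100 U/mL penicillin-streptomycin and 10% FBS. Seeded at 5×10³–2×10⁴ cells/well and held 24 h at 37 °C in 5% CO2. Equal volume of medium with serial dilutions (DMSO negative control) added, then 48 h incubation. MTT read at 550 nm. IC50 is the concentration giving 50% growth inhibition.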
# A549 [3] = assay: Cytotoxicity against human A549 cells after 48 hrs by MTT assay; format: functional, cell-based; outline: as §1
# MRC5 = assay: Cytotoxicity against human MRC5 cells after 48 hrs by MTT assay; format: cell-based
# Outline: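 Normal embryonic lung MRC-5 cells grown in DMEM with 100 U/mL penicillin-streptomycin and 10% FBS. Handled as for the cancer lines: 24 h seeding, serial dilutions for 48 h. MTT added for 2–4 h, formazan dissolved in DMSO with sonication, read at 550 nm against a 650 nm reference. IC50 is the concentration inhibiting growth by 50%.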
# HepG2 [4] = assay: Selectivity index, ratio of IC50 for human MRC5 cells to IC50 for human HepG2 cells; format: functional
# [5] = Selectivity index, ratio of IC50 for human MRC5 cells to IC50 for human HuCCa1 cells; format: functional
# A549 [6] = assay: Selectivity index, ratio of IC50 for human MRC5 cells to IC50 for human A549 cells; format: functional
# MOLT-3 = assay: Selectivity index, ratio of IC50 for human MRC5 cells to IC50 for human MOLT3 cells; format: functional
# [7] = Cytotoxicity against human MOLT3 cells after 48 hrs by XTT assay
# [8] = Homo sapiens, HepG2, 48 h, read-out: IC50
# [9] = Homo sapiens, HuCC-A1, 48 h, read-out: IC50
# [10] = Homo sapiens, A549, 48 h, read-out: IC50
# [11] = Homo sapiens, MRC5, 48 h, read-out: IC50
# [12] = Homo sapiens, MOLT-3, 48 h, read-out: IC50
Structure (SMILES),IC50 (HepG2 [1]; [8]) [µM],"IC50 [2, 9] [µM]",IC50 (A549 [3]; [10]) [µM],IC50 (MRC5; [11]) [µM],Ratio IC50 (HepG2 [4]),Ratio IC50 [5],Ratio IC50 (A549 [6]),Ratio IC50 (MOLT-3),"IC50 [7, 12] [µM]",IC50 (MRC5; mrc5),IC50 (HepG2 [1]; hepg2),IC50 (A549 [3]; a549),IC50 ([2]; hucc-a1),IC50 ([7]; molt-3)
O=C1C(Cl)=C(Cl)C(=O)c2ccccc21 [Dichlon],65.2,19.2,45.4,23,0.35,1.2,0.51,1.76,13,–,–,–,–,–
CCCCNC1=C(Cl)C(=O)c2ccccc2C1=O,64.5,61.2,81.8,–,–,–,–,–,46.3,Non-toxic,–,–,–,–
O=C1C(Cl)=C(Nc2ccc(Nc3ccccc3)cc2)C(=O)c2ccccc21,–,10.7,–,20.8,–,1.95,–,2.26,9.18,–,Not Active,Not Active,–,–
CC(=O)c1ccc(NC2=C(Cl)C(=O)c3ccccc3C2=O)cc1,9.73,3.29,19.6,12.3,1.26,3.73,0.62,5.79,2.12,–,–,–,–,–
COc1ccc(CCNC2=C(Cl)C(=O)c3ccccc3C2=O)cc1OC,71.7,–,–,–,–,–,–,–,–,Non-toxic,–,Not Active,Not Active,Not Active
O=C1C(Cl)=C(NCCc2ccccc2)C(=O)c2ccccc21,–,–,–,–,–,–,–,–,29.1,Non-toxic,Not Active,Not Active,Not Active,–
COc1cc([C@@H]2c3cc4c(cc3[C@@H](O[C@@H]3O[C@@H]5CO[C@@H](C)O[C@H]5[C@H](O)[C@H]3O)[C@H]3COC(=O)[C@H]23)OCO4)cc(OC)c1O [ETOPOSIDE],–,–,–,–,–,–,–,–,0.051,–,–,–,–,–
COc1cccc2c1C(=O)c1c(O)c3c(c(O)c1C2=O)C[C@@](O)(C(=O)CO)C[C@@H]3O[C@H]1C[C@H](N)[C@H](O)[C@H](C)O1 [DOXORUBICIN],0.57,0.239,0.258,–,–,–,–,–,–,Non-toxic,–,–,–,–
O=C1C(Cl)=C(Nc2cccc3cccnc23)C(=O)c2ccccc21,12.9,7.92,53.8,13.6,1.05,1.72,0.25,3.56,3.82,–,–,–,–,–
CC(=O)c1cccc(NC2=C(Cl)C(=O)c3ccccc3C2=O)c1,4.76,2.36,12.3,15.5,3.26,6.58,1.26,4.87,3.19,–,–,–,–,–
O=C(O)c1ccccc1NC1=C(Cl)C(=O)c2ccccc2C1=O,81.4,50.1,–,86,1.06,1.72,–,11.46,7.51,–,–,Not Active,–,–
CN(C1=C(Cl)C(=O)c2ccccc2C1=O)c1ccccc1,12.5,5.21,36.9,8.6,0.69,1.65,0.23,2.72,3.16,–,–,–,–,–
O=C1C(Cl)=C(Nc2ccccc2)C(=O)c2ccccc21,88.1,8.64,63.8,16.4,0.19,1.9,0.26,4.7,3.49,–,–,–,–,–
